Laboratory results reported in ChEMBL document CHEMBL1137782, “Identification of peptide substrate and small molecule inhibitors of testis-specific serine/threonine kinase1 (TSSK1) by the developed assays” (J Med Chem, 2009).

T1: Testis-specific serine/threonine-protein kinase 1 (Homo sapiens, UniProt Q9BXA7)
T1 sequence (Q9BXA7 whole entry): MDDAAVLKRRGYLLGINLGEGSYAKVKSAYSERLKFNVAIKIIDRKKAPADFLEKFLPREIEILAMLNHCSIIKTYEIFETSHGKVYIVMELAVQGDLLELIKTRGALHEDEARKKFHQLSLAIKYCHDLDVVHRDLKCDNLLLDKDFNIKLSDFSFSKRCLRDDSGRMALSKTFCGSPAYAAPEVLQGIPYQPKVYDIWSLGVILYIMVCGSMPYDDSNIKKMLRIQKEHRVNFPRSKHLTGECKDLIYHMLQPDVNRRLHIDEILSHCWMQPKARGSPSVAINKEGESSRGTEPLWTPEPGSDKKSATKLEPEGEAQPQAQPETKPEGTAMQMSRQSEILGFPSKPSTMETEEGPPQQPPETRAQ

T2: Testis-specific serine/threonine-protein kinase 1 (Homo sapiens) (UniProt Q9BXA7)
T2 sequence (whole entry): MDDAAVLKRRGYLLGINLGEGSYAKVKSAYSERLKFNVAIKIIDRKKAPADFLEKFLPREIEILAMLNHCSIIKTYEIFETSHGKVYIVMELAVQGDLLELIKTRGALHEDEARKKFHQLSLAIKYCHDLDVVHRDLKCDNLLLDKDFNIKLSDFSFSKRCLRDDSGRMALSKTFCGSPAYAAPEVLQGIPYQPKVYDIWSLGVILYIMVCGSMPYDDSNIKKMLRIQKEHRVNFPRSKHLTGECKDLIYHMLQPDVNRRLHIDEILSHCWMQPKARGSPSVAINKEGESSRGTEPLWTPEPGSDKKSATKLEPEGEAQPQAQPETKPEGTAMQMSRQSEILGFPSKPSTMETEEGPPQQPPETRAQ


Experiments:
[1] = molecular target: T1, Testis-specific serine/threonine-protein kinase 1; assay: Inhibition of TSSK1-catalyzed phosphorylation of AALVRQMSVAFFFK substrate by LC-MS based HTP assay in presence of Pep8-(O2)
How it was run: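 TSSK1 reaction at final 75 ng/well enzyme, 10 μM Pep8, 25 μM ATP in Tris-HCl/MgCl2/BSA/DTT buffer, 90 min at 37 °C. Acetonitrile quench carried 7 μM sulfone internal standard Pep8-P(O2). After 15000g spin, C18 HPLC-MS analysis. Pep8-P concentration calculated from its peak area relative to the internal standard using a normalization factor, and IC50 derived from that.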

[2] = molecular target: T2, Testis-specific serine/threonine-protein kinase 1 (Homo sapiens); assay: Inhibition of TSSK1-catalyzed phosphorylation of AALVRQMSVAFFFK substrate at 20 uM by luminescent kinase assay
How it was run: (§1)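 Luminescent Kinase-Glo read-out of ATP left after reaction. Buffer 40 mM Tris-HCl, 20 mM MgCl2, 0.1 mg/mL BSA, 2 mM DTT. Final 0.5 μg/well TSSK1, 10 μM Pep8 peptide, 1.5 μM ATP. Incubated 2 h at 37 °C, then an equal volume of Kinase-Glo added for 10 min at room temperature before luminescence (RLU) reading. Controls lacked peptide or lacked TSSK1; staurosporine 100 μM as positive control.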

[3] = molecular target: T1, Testis-specific serine/threonine-protein kinase 1; assay: Inhibition of TSSK1-catalyzed phosphorylation of AALVRQMSVAFFFK substrate by luminescent kinase assay; how it was run: as §1
[4] = molecular target: T1, Testis-specific serine/threonine-protein kinase 1; assay: Inhibition of TSSK1-catalyzed phosphorylation of AALVRQMSVAFFFK substrate by LC-MS based HTP assay in absence of Pep8-(O2)
How it was run: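 End-point LC-MS read-out of phosphorylated Pep8 (Pep8-P). Reaction in 40 mM Tris-HCl, 20 mM MgCl2, 0.1 mg/mL BSA, 2 mM DTT with final 75 ng/well TSSK1, 10 μM Pep8, 25 μM ATP, run 90 min at 37 °C. Quenched with acetonitrile, spun 15000g 10 min, then analysed by C18 HPLC-MS using formic acid/acetonitrile gradient. IC50 taken from Pep8-P peak area with no internal standard.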

[5] = substrate: CSCC[C@H](NC(=O)[C@H](CCC(N)=O)NC(=O)[C@H](CCCNC(=N)N)NC(=O)[C@@H](NC(=O)[C@H](CC(C)C)NC(=O)[C@H](C)NC(=O)[C@H](C)N)C(C)C)C(=O)N[C@@H](CO)C(=O)N[C@H](C(=O)N[C@@H](C)C(=O)N[C@@H](Cc1ccccc1)C(=O)N[C@@H](Cc1ccccc1)C(=O)N[C@@H](Cc1ccccc1)C(=O)N[C@@H](CCCCN)C(=O)O)C(C)C; assay: (§2) Activity at TSSK1 by Michaelis-Menten plot
How it was run: (§3)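 Enzyme time courses quantified phosphorylated Pep8 by LC-MS. ATP was varied 3.13–200 μM with Pep8 at 30 μM, or Pep8 0–40 μM with ATP at 200 μM. Reactions were quenched with acetonitrile containing 7 μM sulfone internal standard. Initial velocities were taken in duplicate and fitted to Michaelis-Menten by nonlinear least squares.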

[6] = substrate: Nc1ncnc2c1ncn2[C@@H]1O[C@H](COP(=O)(O)OP(=O)(O)OP(=O)(O)O)[C@@H](O)[C@H]1O; assay: as §2; how it was run: as §3

Row | Molecule | IC50 [1] [µM] | inhibition [2] [%] | also measured
1 | CCCCCCCn1c(-c2ccc(O)c(O)c2)nc2cc3[nH]c(=O)c(C(C)C)nc3cc21 | 72 |  | 
2 | CC(C)c1nc2cc3c(cc2[nH]c1=O)nc(-c1ccc(C(=O)O)cc1)n3CCCc1ccccc1 | 38 |  | 
3 | C=CC(=O)Oc1cc(O)c2c(CCC)cc(=O)oc2c1 |  | > 40 | 
4 | CC(=O)Nc1ccc(-c2nc3cc4[nH]c(=O)c(C)nc4cc3n2CCCc2ccccc2)cc1 | 98 |  | 
5 | O=C(c1ccc(-c2ccc(C(=O)C(O)O)cc2)cc1)C(O)O |  | > 40 | IC50 [3]: 43.2 µM
6 | CCc1cc(=O)oc2cc3c(c(O)c12)C(=O)CC(C)O3 (stereo not drawn) |  | > 40 | 
7 | O=C(c1ccc(-c2ccc(C(=O)C(O)S(=O)(=O)O)cc2)cc1)C(O)S(=O)(=O)O (stereo not drawn) | 19.1 |  | IC50 [4]: 14.4 µM; IC50 [3]: 24.8 µM
8 | CC(C)C[C@H](CC(=O)N[C@H](CCC(N)=O)C(=O)O)NC(=O)c1cc(Cl)ccc1N |  | > 40 | 
9 | O=c1oc2cc(O)cc(O)c2c2c1CCCC2 |  | > 40 | 
10 | Cc1c(Cc2ccccc2)c(=O)oc2cc(O)cc(O)c12 |  | > 40 | 
11 | CCCc1cc(=O)oc2cc3c(c(O)c12)C(=O)CC(C)O3 (stereo not drawn) |  | > 40 | IC50 [3]: 38.7 µM
12 | CCCc1c(Cl)c(=O)oc2cc(O)cc(O)c12 |  | > 40 | 
13 | Testis-specific serine/threonine-protein kinase 1 (Homo sapiens), Q9BXA7 (protein) MDDAAVLKRRGYLLGINLGEGSYAKVKSAYSERLKFNVAIKIIDRKKAPADFLEKFLPREIEILAMLNHCSIIKTYEIFETSHGKVYIVMELAVQGDLLELIKTRGALHEDEARKKFHQLSLAIKYCHDLDVVHRDLKCDNLLLDKDFNIKLSDFSFSKRCLRDDSGRMALSKTFCGSPAYAAPEVLQGIPYQPKVYDIWSLGVILYIMVCGSMPYDDSNIKKMLRIQKEHRVNFPRSKHLTGECKDLIYHMLQPDVNRRLHIDEILSHCWMQPKARGSPSVAINKEGESSRGTEPLWTPEPGSDKKSATKLEPEGEAQPQAQPETKPEGTAMQMSRQSEILGFPSKPSTMETEEGPPQQPPETRAQ |  |  | Km [5]: 25.2 µM; Km [6]: 50.5 µM
